The data set can be described thus: Toxicity liver stage against HepG2, at 10uM. The conditions noted are these: human, HepG2-A16-CD81EGFP cells; read-out: INHIBITION
The format is cell-based. Also on record: test concentration 10 uM, cell line HepG2-A16-CD81EGFP. An outline of the steps:
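Uninfected HepG2-A16-CD81EGFP cells, 3 × 10^3 per well, 1536-well, plated on prespotted compound at 10 μM final, parasite-free screening media added to match infected plates; puromycin 10 μM positive, DMSO 0.5% negative; run in parallel with 48 h PbLuc assay at 37 °C, 5% CO2; viability by CellTiter-Glo luminescence, normalized to controls.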
On to `CC[C@H]1CN(S(=O)(=O)c2ccccc2)CC[C@H]1CC(=O)O`, for which the cytotoxicity at 10 µM turned out to be 1.7%.

In the case of `CC(=O)N1N=C(c2ccccc2)OC1C(=O)NCCc1cccc(F)c1` (centres undefined), the cytotoxicity at 10 µM was -1.08%.

With `CS(=O)(=O)N1CCc2ncc(CNC(=O)C3CCC3)n2CC1`, the cytotoxicity at 10 µM turned out to be 10.9%.

For the compound `Cc1cnc(C(=O)N2C[C@H]3CN(Cc4cccs4)C[C@H]3C2)cn1`, the cytotoxicity at 10 µM is -148%.

Turning to `Cc1cc(O)c(OCC(=O)Nc2nccs2)cn1`, the cytotoxicity at 10 µM stood at 4.07%.

In the case of `O=C(NCc1ccco1)c1nn(C2CCS(=O)(=O)C2)c2c1CCCC2` (centres undefined), the cytotoxicity at 10 µM is -11%.

Regarding `CC(=O)N1CC(=O)N(c2cnn(C)c2)CC12CCN(Cc1ccoc1)C2` (centres undefined), the cytotoxicity at 10 µM is -9.81%.

For `CC(=O)Nc1ccn(Cc2ccccc2)n1`, the cytotoxicity at 10 µM was determined as 2.04%.

In the case of `NC(=O)CN1CCCCC1c1ccc(-n2ccnc2)nc1` (centres undefined), the cytotoxicity at 10 µM is 1.6%.

Take `CN(CCN(C)S(=O)(=O)CC1CCOCC1)c1ccccc1`: the cytotoxicity at 10 µM is -9.65%.

`CC(C)N(C)S(=O)(=O)N1CCN(Cc2ccco2)CC1`: the cytotoxicity at 10 µM was -0.796%.

Consider `OC1(CN2CCCC(Cn3cncn3)C2)CCCCC1` (centres undefined), for which the cytotoxicity at 10 µM is 2.96%.

For `CC(C(=O)NCc1ccnc(OCC(F)(F)F)c1)n1cncn1` (centres undefined), the cytotoxicity at 10 µM was 1.13%.

With `O=C(NC1CCN(Cn2nc(-c3ccccc3)oc2=O)CC1)C1CC1`, the cytotoxicity at 10 µM was found to be 8.19%.

`c1cncc(CN2CCC(NCCc3ccc4c(c3)OCO4)CC2)c1`: the cytotoxicity at 10 µM was -9.62%.

Consider `CC(C(=O)Nc1ncccn1)N1CCc2[nH]nc(C(F)(F)F)c2C1` (centres undefined), for which the cytotoxicity at 10 µM was -0.583%.

With `COc1ccc(Cl)cc1NC(=O)N(C)CC(O)COCCOC(C)C` (centres undefined), the cytotoxicity at 10 µM was found to be 11.3%.

Turning to `CC(=O)NC1CCCN(c2ccc(C#N)cc2C(F)(F)F)C1` (centres undefined), the cytotoxicity at 10 µM was found to be 7.44%.

Regarding `CN(CCC(F)(F)F)C(=O)[C@H]1CSCN1C(=O)OC(C)(C)C`, the cytotoxicity at 10 µM is -9.39%.

Turning to `CCc1cn[nH]c1C1CCN(C(=O)c2cc(C(C)=O)c(C)[nH]c2=O)CC1`, the cytotoxicity at 10 µM is -2.23%.

`CCC(C(=O)N(C)C)N1CCC(c2nccn2Cc2cscn2)CC1` (centres undefined): the cytotoxicity at 10 µM is 2.86%.

In the case of `Cc1ccc(C(C(=O)O)N(C)CCCN2CCOCC2)c(C)c1` (centres undefined), the cytotoxicity at 10 µM was determined as 0.129%.

Take `COCCCN1CCC(CNc2nccc(-c3cnn(C)c3)n2)C1` (centres undefined): the cytotoxicity at 10 µM is -147%.

As to `CC(Cc1ccc2c(c1)OCO2)c1cn(CCN2CCCC2)nn1` (centres undefined), the cytotoxicity at 10 µM stood at 7.09%.

Regarding `Cn1nc(CN2CCC(c3ccncc3)CC2)c2c(Cl)cccc21`, the cytotoxicity at 10 µM is -6.06%.

On to `Cc1ncc(C(=O)N2CC[C@@]3(O)CCN(C4CCCCC4)C[C@H]3C2)cn1`, for which the cytotoxicity at 10 µM was -135%.

On to `CCC(NC(=O)c1cc(CC(C)C)nn1C)c1ccnn1C` (centres undefined), for which the cytotoxicity at 10 µM was -146%.

Turning to `CSCc1noc(Cn2ccc3ccccc3c2=O)n1`, the cytotoxicity at 10 µM is 3.63%.

For `Cc1nc(Cn2nc(C3CCNCC3)n(Cc3ccccc3)c2=O)no1`, the cytotoxicity at 10 µM is -19.3%.

For the compound `CC(=O)N1CCC(Nc2cc(F)ccc2OCC2CCCO2)CC1` (centres undefined), the cytotoxicity at 10 µM is -14.3%.

For the compound `COc1ncccc1NC(=O)N(Cc1ccco1)C1CC1`, the cytotoxicity at 10 µM was 5.25%.

As for `COc1ccc(Cl)cc1CC(=O)NS(=O)(=O)c1ccc(C(N)=O)cc1`, the cytotoxicity at 10 µM is -2.64%.

As for `O=C(NCCC(=O)N1CCCCCCC1)c1ccoc1`, the cytotoxicity at 10 µM was -22.2%.

Turning to `CCN(CC)CC1CCN(Cc2ccn(C)c(=O)c2)CC1`, the cytotoxicity at 10 µM was -14.7%.

Take `Cc1nnc2n1CCN(CC(=O)Nc1cc(C(C)C)no1)C2`: the cytotoxicity at 10 µM is -6.93%.

Turning to `CNC(=O)NC(=O)CN(CC(C)O)c1ccccc1` (centres undefined), the cytotoxicity at 10 µM was found to be 10.9%.

Take `CC(C)NC(=O)N1C[C@H](OCc2cccnc2)[C@H]2COC[C@H]21`: the cytotoxicity at 10 µM came to 6.43%.

For the compound `Cc1noc(C(C)C)c1C(=O)NCCCN1CCNCC1`, the cytotoxicity at 10 µM is -24.7%.

Regarding `Cc1cccc(CN2C(=O)CO[C@@H]3CN(C4CCOCC4)C[C@H]32)c1`, the cytotoxicity at 10 µM was -146%.

Values taken from ChEMBL document CHEMBL4513216, “Probing the Open Global Health Chemical Diversity Library for Multistage-Active Starting Points for Next-Generation Antimalarials” (ACS Infect Dis, 2020).
